Results published in ChEMBL document CHEMBL4020708, “Studies of CDK 8/19 inhibitors: Discovery of novel and selective CDK8/19 dual inhibitors and elimination of their CYP3A4 time-dependent inhibition potential” (Bioorg Med Chem, 2017).
pEC50, pIC50: −log10 of the molar value. ≈ marks a conversion by molar mass, not a printed value. Calls of active or inactive are those of the source. The rule behind the calls is not given here.

How the values were obtained:
[1] = target: CDK8/Cyclin C (Homo sapiens, UniProt P49336); experiment: Inhibition of kinase tracer 236 binding to full length N terminal GST-tagged human CDK8 (1 to 464 end residues) /CycC ( 1 to 283 end residues) expressed in baculovirus expression system after 60 min by TR-FRET assay
Outline: (§1)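 TR-FRET ligand displacement using 20 nM GST-CDK8/CycC or GST-CDK19/CycC, 20 nM Kinase Tracer 236 and Tb-anti-GST antibody. Buffer 25 mM HEPES, 10 mM MgCl₂, 2 mM DTT, 0.01% Tween-20. Incubated 60 min at rt.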

[2] = target: Cyclin-C/Cyclin-dependent kinase 19 (Homo sapiens, UniProt Q9BWU1); experiment: Inhibition of kinase tracer 236 binding to GST-tagged CDK19/CycC (unknown origin) after 60 min by TR-FRET assay; format: protein-complex assay; outline: as §1
[3] = target: T1, Cyclin-dependent kinase 8 (Homo sapiens, UniProt P49336); experiment: Inhibition of CDK8 in human SW480 cells assessed as reduction in IFN-gamma induced STAT1 phosphorylation at Ser727 residues preincubated for 2 hrs followed by IFN-gamma addition measured after 1 hr by In-cell western assay; format: cell-based
Outline: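 SW480 cells kept in L-15 with 10% FBS at 37 °C and plated at 6000 cells/well overnight. Compound applied 2 h, then 10 ng/mL IFN-γ for 1 h. Cells fixed, permeabilized and blocked, then probed overnight at 4 °C with anti-pSTAT1 Ser727. IRDye 800CW secondary plus DRAQ5 for DNA, Odyssey imaging.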

[4] = target: CYP3A4 (Homo sapiens, UniProt P08684); experiment: Time-dependent inhibition of CYP3A4 in human liver microsomes assessed as reduction in testosterone to 6beta-hydroxytestosterone conversion by measuring remaining activity at 30 uM preincubated for 60 mins followed by testosterone addition measured after 20 mins in presence of NADPH by UPLC analysis relative to control; format: ADME; settings: probe testosterone (6beta-hydroxylation), read-out: Activity
Outline: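 Compound at 30 μM preincubated with human liver microsomes in phosphate buffer pH 7.4 at 37 °C for 0 or 60 min with an NADPH-generating system. Testosterone then added for 20 min, and 6β-hydroxytestosterone measured by UPLC. Activity expressed as % of DMSO control; % remaining taken after 60 min preincubation.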

[5] = Total clearance in mouse at 1 mg/kg, po administered as cassette dose measured up to 8 hrs by LC/MS/MS analysis; format: ADME, organism-based; settings: in vivo
[6] = Cmax in mouse at 1 mg/kg, po administered as cassette dose measured up to 8 hrs by LC/MS/MS analysis; format: ADME, organism-based; parameters: dose 1 mg/kg, route oral; settings: in vivo
Outline: (§2)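 Cassette dosing to non-fasted mice, 1 mg/kg po (0–8 h). Plasma obtained from blood by centrifugation, deproteinized with acetonitrile, centrifuged, and the supernatant analysed by LC/MS/MS.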

[7] = AUC (0 to 8 hrs) in mouse at 1 mg/kg, po administered as cassette dose by LC/MS/MS analysis; format: ADME, organism-based; parameters: time < 8 hr, dose 1 mg/kg, route oral; settings: in vivo; outline: as §2
[8] = MRT in mouse at 1 mg/kg, po administered as cassette dose measured up to 8 hrs by LC/MS/MS analysis; format: ADME, organism-based; settings: in vivo; outline: as §2
[9] = Oral bioavailability in mouse at 1 mg/kg administered as cassette dose measured up to 8 hrs by LC/MS/MS analysis; format: ADME, organism-based; settings: in vivo
Outline: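 Bioavailability from mouse cassette dosing, 0.1 mg/kg iv and 1 mg/kg po, non-fasted animals. Plasma was deproteinized with acetonitrile and compound quantified by LC/MS/MS.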

[10] = system: Liver; experiment: Intrinsic clearance in human liver microsomes at 1 umol/L after 15 to 30 mins in presence of NADPH by LC/MS/MS analysis; format: ADME, microsome; settings: 1 µM
Outline: (§3)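 Human or mouse liver microsomes at 0.2 mg/mL protein in 50 mmol/L phosphate buffer pH 7.4 with 1 μmol/L compound. Reaction started with an NADPH-generating system and stopped at 15 and 30 min with acetonitrile. LC/MS/MS readout. Intrinsic clearance taken as initial metabolic velocity (slope of concentration-time) divided by compound concentration.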

[11] = system: Liver; experiment: Intrinsic clearance in mouse liver microsomes at 1 umol/L after 15 to 30 mins in presence of NADPH by LC/MS/MS analysis; format: ADME, microsome; settings: 1 µM; outline: as §3
[12] = Solubility of the compound at pH 6.8; format: physicochemical; settings: buffer
Outline: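 Compound added from DMSO solution to JP 2nd disintegration fluid (pH 6.8) and incubated. Precipitate removed by filtration, and filtrate concentration measured by plate reader or HPLC.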

[13] = system: Plasma; experiment: Drug metabolism in mouse plasma assessed as formation of (E)-3-(4-(1H-pyrazol-4-yl)pyridin-3-yl)-N-(4-(morpholinomethyl)phenyl)acrylamide at 1 mg/kg, po administered as cassette dose measured up to 8 hrs by LC/MS/MS analysis; format: ADME, organism-based; settings: in vivo; outline: as §2
[14] = system: Plasma; experiment: Drug metabolism in mouse plasma assessed as formation of (E)-4-(1-methyl-1H-pyrazol-4-yl)-3-(3-(4-(morpholinomethyl)phenylamino)-3-oxoprop-1-enyl)pyridine 1-oxide at 1 mg/kg, po administered as cassette dose measured up to 8 hrs by LC/MS/MS analysis; format: ADME, organism-based; settings: in vivo; outline: as §2
[15] = system: Plasma; experiment: Drug metabolism in mouse plasma assessed as formation of (E)-3-(4-(1-methyl-1H-pyrazol-4-yl)pyridin-3-yl)-N-(4-((3-oxomorpholino)methyl)phenyl)acrylamide at 1 mg/kg, po administered as cassette dose measured up to 8 hrs by LC/MS/MS analysis; format: ADME, organism-based; settings: in vivo; outline: as §2
[16] = system: Plasma; experiment: Drug metabolism in mouse plasma assessed as formation of (E)-N-(4-((2-hydroxyethylamino)methyl)phenyl)-3-(4-(1-methyl-1H-pyrazol-4-yl)pyridin-3-yl)acrylamide at 1 mg/kg, po administered as cassette dose measured up to 8 hrs by LC/MS/MS analysis; format: ADME, organism-based; settings: in vivo; outline: as §2
[17] = target: T1, Cyclin-dependent kinase 8; experiment: Inhibition of CDK8 in human SW480 cells assessed as reduction in STAT1 phosphorylation at Ser727 residues up to 30 nM after 1 day by Western blot method; format: cell-based
Outline: (§4)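 Cell pellets were lysed in 62.5 mM Tris-Cl (pH 7.5), 1% SDS and 5% glycerol, then boiled at 95 °C for 5 min. 5 ug total protein was run on SDS-polyacrylamide gels, transferred and probed for total STAT1 and phospho-STAT1 Ser727. Detection used HRP-conjugated secondary antibodies and ECL plus chemiluminescence.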

[18] = system: RPMI-8226; experiment: Antiproliferative activity against human RPMI8226 cells after 168 hrs by Celltiter-Glo luminescent assay; format: functional; settings: RPMI-8226, 168 h
Outline: (§5)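 Cells seeded at 5×10^2 per well. Compound added 24 h later at an appropriate concentration and incubated 168 h. Viability read by CellTiter-Glo luminescence after 20 min. Nuclear count by CyQuant Direct fluorescence after 1 h.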

[19] = system: EOL1; experiment: Antiproliferative activity against human EOL-1 cells after 168 hrs by Celltiter-Glo luminescent assay; format: functional; settings: EOL1, 168 h; outline: as §5
[20] = system: RPMI-8226; experiment: Antitumor activity against human RPMI8226 cells xenografted in C.B17/Icr-scid/scid Jcl mouse assessed as tumor growth at 15 mg/kg, po bid after 2 weeks relative to control; format: functional
Outline: (§6)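 Female C.B17/Icr-scid/scid Jcl mice, five weeks old, implanted sc in one flank with 1×10^7 RPMI-8226 cells in HBSS:Matrigel 1:1. When tumors reached about 80–140 mm³, dosed po b.i.d. at 15 or 30 mg/kg for 14 days. Caliper volume (0.5×length×width²) and body weight measured twice weekly. Tumor growth expressed as T/C vs vehicle. Mean ± se.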

[21] = system: RPMI-8226; experiment: Antitumor activity against human RPMI8226 cells xenografted in C.B17/Icr-scid/scid Jcl mouse assessed as tumor growth at 30 mg/kg, po bid after 2 weeks relative to control; format: functional; outline: as §6
[22] = system: Mus musculus; experiment: Toxicity in C.B17/Icr-scid/scid Jcl mouse xenografted with human RPMI8226 cells assessed as change in body weight at 15 mg/kg, po bid after 2 weeks; format: organism-based; settings: in vivo, 336 h; outline: as §6
[23] = system: Mus musculus; experiment: Toxicity in C.B17/Icr-scid/scid Jcl mouse xenografted with human RPMI8226 cells assessed as change in body weight at 30 mg/kg, po bid after 2 weeks relative to control; format: organism-based; settings: in vivo, 336 h; outline: as §6
[24] = system: Mus musculus; experiment: In vivo inhibition of STAT1 phosphorylation at Ser727 residues in C.B17/Icr-scid/scid Jcl mouse xenografted with human RPMI8226 cells at 15 to 30 mg/kg, po bid treated for 2 weeks measured over 2 to 8 hrs post dose by Western blot analysis; format: functional, organism-based
Outline: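 Xenografted mice dosed po b.i.d. at 15 or 30 mg/kg for 2 weeks, sampled 2 h and 8 h post-dose on the final day. Samples lysed in Tris-SDS-glycerol buffer and boiled 95 °C for 5 min. 5 ug protein run on SDS-PAGE and blotted for STAT1 and phospho-STAT1 Ser727. HRP secondary with ECL detection.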

[25] = target: T1, Cyclin-dependent kinase 8; experiment: Inhibition of CDK8 in human EOL1 cells assessed as reduction in STAT1 phosphorylation at Ser727 residues up to 30 nM after 1 day by Western blot method; format: cell-based; outline: as §4
[26] = target: T1, Cyclin-dependent kinase 8; experiment: Inhibition of CDK8 in human RPMI8226 cells assessed as reduction in STAT1 phosphorylation at Ser727 residues up to 30 nM after 1 day by Western blot method; format: cell-based; outline: as §4

T1 sequence (P49336 whole entry): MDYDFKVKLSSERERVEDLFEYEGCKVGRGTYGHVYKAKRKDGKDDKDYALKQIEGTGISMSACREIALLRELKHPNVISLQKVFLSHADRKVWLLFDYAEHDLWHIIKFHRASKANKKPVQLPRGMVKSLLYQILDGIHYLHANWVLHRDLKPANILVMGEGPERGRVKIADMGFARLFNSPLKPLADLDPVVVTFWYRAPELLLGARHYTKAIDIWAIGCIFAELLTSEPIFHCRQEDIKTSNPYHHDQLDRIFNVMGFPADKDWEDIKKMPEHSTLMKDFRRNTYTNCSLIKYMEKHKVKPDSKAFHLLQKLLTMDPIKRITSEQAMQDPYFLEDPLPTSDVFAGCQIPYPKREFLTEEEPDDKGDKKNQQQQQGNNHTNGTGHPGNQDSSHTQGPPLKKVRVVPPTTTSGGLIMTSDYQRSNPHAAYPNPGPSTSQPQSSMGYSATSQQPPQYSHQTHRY
CDK8/Cyclin C, sequence (P49336 whole entry): as above
CDK8/Cyclin C, sequence (P24863 whole entry, further chain): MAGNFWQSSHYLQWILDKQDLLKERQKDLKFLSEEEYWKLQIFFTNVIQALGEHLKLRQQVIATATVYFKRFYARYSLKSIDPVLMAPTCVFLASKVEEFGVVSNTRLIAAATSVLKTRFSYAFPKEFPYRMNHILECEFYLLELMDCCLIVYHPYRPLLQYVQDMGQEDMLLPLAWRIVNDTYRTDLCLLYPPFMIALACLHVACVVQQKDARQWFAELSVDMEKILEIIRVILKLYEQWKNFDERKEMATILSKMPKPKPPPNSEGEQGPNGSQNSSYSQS
CYP3A4, sequence (P08684 whole entry): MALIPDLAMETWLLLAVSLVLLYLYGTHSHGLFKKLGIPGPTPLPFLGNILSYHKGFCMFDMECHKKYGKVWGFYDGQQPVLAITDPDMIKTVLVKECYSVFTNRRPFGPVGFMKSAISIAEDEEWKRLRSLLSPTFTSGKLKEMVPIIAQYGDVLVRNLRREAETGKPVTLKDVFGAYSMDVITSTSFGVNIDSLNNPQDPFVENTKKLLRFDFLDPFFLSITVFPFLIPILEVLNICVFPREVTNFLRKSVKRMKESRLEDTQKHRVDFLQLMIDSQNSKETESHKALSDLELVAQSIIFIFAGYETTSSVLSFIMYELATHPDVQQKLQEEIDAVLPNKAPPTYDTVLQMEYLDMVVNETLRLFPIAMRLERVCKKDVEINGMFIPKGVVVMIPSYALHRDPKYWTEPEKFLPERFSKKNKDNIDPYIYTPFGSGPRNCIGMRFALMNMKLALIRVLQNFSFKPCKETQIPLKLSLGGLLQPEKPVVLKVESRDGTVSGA
Cyclin-C/Cyclin-dependent kinase 19, sequence (Q9BWU1 whole entry): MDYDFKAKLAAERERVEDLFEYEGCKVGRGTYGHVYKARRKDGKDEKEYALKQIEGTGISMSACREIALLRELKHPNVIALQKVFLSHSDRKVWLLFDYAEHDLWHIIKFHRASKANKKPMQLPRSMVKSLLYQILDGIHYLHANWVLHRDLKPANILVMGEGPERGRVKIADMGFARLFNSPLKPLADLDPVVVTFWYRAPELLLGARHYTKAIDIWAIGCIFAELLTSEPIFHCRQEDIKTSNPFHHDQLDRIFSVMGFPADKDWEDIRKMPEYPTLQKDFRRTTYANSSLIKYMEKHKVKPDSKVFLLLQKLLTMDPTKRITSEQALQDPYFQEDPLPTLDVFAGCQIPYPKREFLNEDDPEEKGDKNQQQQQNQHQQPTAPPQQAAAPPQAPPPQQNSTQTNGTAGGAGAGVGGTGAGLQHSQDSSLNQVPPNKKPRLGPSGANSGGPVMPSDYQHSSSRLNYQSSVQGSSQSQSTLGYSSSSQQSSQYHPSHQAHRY
Cyclin-C/Cyclin-dependent kinase 19, sequence (P24863 whole entry, further chain): as the sequence (P24863 whole entry, further chain) above

For `Cn1cc(-c2ccncc2/C=C/C(=O)Nc2ccc(CN3CCOCC3)cc2)cn1`, the pIC50 [1] was 8.19, the pIC50 [2] was 7.82 and the pEC50 [3] was 7.89. The activity at 20 min, 30 µM [4] was 81%, the CL/F [5] was 49.5 mL/min/kg and the Cmax [6] was 47.5 ng/mL. For the same compound, the AUC(0-t) at 8 h [7] was 76.9 ng·h/mL, the MRT [8] was 1.5 h and the bioavailability [9] was 21.9%. For the same compound, the microsomal intrinsic clearance [10] was 22 µL/min/mg, the intrinsic clearance [11] was 77 µL/min/mg and the solubility [12] was 68 µg/mL (≈ 169 µM). The Drug metabolism [13] was “Metabolite_Detected”, the Drug metabolism [14] was “Metabolite_Detected” and the Drug metabolism [15] was “Metabolite_Detected”. For the same compound, the Drug metabolism [16] was “Metabolite_Detected”.

In the case of `O=C(/C=C/c1cnccc1-c1cnn(C2CC2)c1)Nc1ccc(CN2CC(F)(F)C2)cc1`, the inhibition [17] was “Active”, the pIC50 [1] was 8.60 and the pEC50 [3] was 8.08. For the same compound, the activity at 20 min, 30 µM [4] was 99%, the Cmax [6] was 321 ng/mL and the AUC(0-t) at 8 h [7] was 370 ng·h/mL. It also gave an MRT [8] of 1.6 h, a bioavailability [9] of 22.5% and a microsomal intrinsic clearance [10] of 15 µL/min/mg. For the same compound, the intrinsic clearance [11] was 97 µL/min/mg, the solubility [12] was 30 µg/mL (≈ 68.9 µM) and the GI50 [18] was 21 nM. The GI50 [19] was 6.5 nM, the T/C [20] was 29% and the T/C [21] was -2%. The Activity [22] was “Non-Toxic”, the Activity [23] was 12% and the inhibition [24] was “Active”. The inhibition [25] was “Active” and the inhibition [26] was “Active”.
